Experiments:
[1] = melting temperature; fluorescence melt of hairpins on a sequencing array, two-state fit, raised by 9.35 °C to match UV melts; details: sodium 0.088 M
In short: (§1)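 Two-state fits, bootstrapped, provided melting temperature and folding enthalpy from Cy3 fluorescence normalised to pre-quench Cy3 and to control constructs. Library hairpins with annealed Cy3 and quencher oligos were imaged on a sequenced MiSeq flow cell in 50 mM Na-HEPES pH 8.0, 25 mM NaCl, at 2.5 °C intervals up to 60 °C. Four replicates were combined with inverse-variance weighting. A 9.35 °C upward shift was applied to fitted temperatures to match UV melts.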

[2] = folding enthalpy; higher = less favourable; fluorescence melt of hairpins on a sequencing array, two-state fit; details: sodium 0.088 M
In short: as §1

GGTTCCGCGAAAGCGACC (((..(((....))))))
Tm [1]: 28.4 °C
folding enthalpy [2]: -8.82 kcal/mol

GGTTCCGGAAACAGAACC (((((.(....).)))))
Tm [1]: 41.1 °C
folding enthalpy [2]: -35.7 kcal/mol

GGTTCGACGAAAGTCACC (((..(((....))))))
Tm [1]: 24.9 °C
folding enthalpy [2]: -11.9 kcal/mol

GGTTCGGCGAAAGCCACC (((..(((....))))))
Tm [1]: 28.7 °C
folding enthalpy [2]: -9.35 kcal/mol

GGTTCTACGAAAGTAACC (((..(((....))))))
Tm [1]: 28.2 °C
folding enthalpy [2]: -19.6 kcal/mol

GGTTCTCGAAAGAGGACC (((.(((....))).)))
Tm [1]: 57.2 °C
folding enthalpy [2]: -42.8 kcal/mol

GGTTCTGAAAAGAACC ((((((....))))))
Tm [1]: 59.2 °C
folding enthalpy [2]: -33.3 kcal/mol

GGTTCTGGAAACAGAGTC (..((((....))))..)
Tm [1]: 28.1 °C
folding enthalpy [2]: -11.8 kcal/mol

GGTTGAGCGAAAGCTACC (((..(((....))))))
Tm [1]: 42.4 °C
folding enthalpy [2]: -13.1 kcal/mol

GGTTGAGGAAACTCGATC (.(.(((....))).).)
Tm [1]: 29.8 °C
folding enthalpy [2]: -16.8 kcal/mol

GGTTGATCGAAAGATACC (((..(((....))))))
Tm [1]: 25.5 °C
folding enthalpy [2]: -8.74 kcal/mol

GGTTGCCGAAAGGCCACC (((.(((....))).)))
Tm [1]: 52.6 °C
folding enthalpy [2]: -26.6 kcal/mol

GGTTGCGAAAGCAGCACC ((((((....)))..)))
Tm [1]: 41 °C
folding enthalpy [2]: -12.4 kcal/mol

GGTTGCGAAAGCATACC ((((((....))).)))
Tm [1]: 51.8 °C
folding enthalpy [2]: -28.7 kcal/mol

GGTTGCGAAAGCATGACC ((((((....)))..)))
Tm [1]: 40.2 °C
folding enthalpy [2]: -15.7 kcal/mol

GGTTGCGGAAACGCAGTC (..((((....))))..)
Tm [1]: 36.1 °C
folding enthalpy [2]: -12.8 kcal/mol

GGTTGGCGAAAGCCACC (((.(((....))))))
Tm [1]: 57.7 °C
folding enthalpy [2]: -16.5 kcal/mol

GGTTGGGGAAACCCGATC (.(.(((....))).).)
Tm [1]: 34.4 °C
folding enthalpy [2]: -21.6 kcal/mol

GGTTGGGGAAACCTAGCC ((.(.((....)).).))
Tm [1]: 38 °C
folding enthalpy [2]: -19.1 kcal/mol

GGTTGGGGAAACTCAACC (((((.(....).)))))
Tm [1]: 51.1 °C
folding enthalpy [2]: -38.4 kcal/mol

GGTTGGTCGAAAGACACC (((..(((....))))))
Tm [1]: 37 °C
folding enthalpy [2]: -17.3 kcal/mol

GGTTGTCCGAAAGGAACC (((..(((....))))))
Tm [1]: 31.2 °C
folding enthalpy [2]: -14.5 kcal/mol

GGTTGTGGAAACACAGCC ((.((((....)))).))
Tm [1]: 52.1 °C
folding enthalpy [2]: -42.4 kcal/mol

GGTTGTGGAAACGTAACC ((((..(....)..))))
Tm [1]: 35.7 °C
folding enthalpy [2]: -24.3 kcal/mol

GGTTTACGAAAGTATACC (((.(((....))).)))
Tm [1]: 45.5 °C
folding enthalpy [2]: -39.3 kcal/mol

GGTTTAGGAAACTGAACC ((((.((....)).))))
Tm [1]: 43.2 °C
folding enthalpy [2]: -31.8 kcal/mol

GGTTTCCCGAAAGGGACC (((..(((....))))))
Tm [1]: 33.8 °C
folding enthalpy [2]: -12.3 kcal/mol

GGTTTCGAAAGAAAAACC ((((((....)))..)))
Tm [1]: 33.6 °C
folding enthalpy [2]: -23.4 kcal/mol

GGTTTCGAAAGAAACC ((((((....))))))
Tm [1]: 64.2 °C
folding enthalpy [2]: -40.8 kcal/mol

GGTTTCGAAAGAAGTACC ((((((....)))..)))
Tm [1]: 29.8 °C
folding enthalpy [2]: -12.7 kcal/mol

GGTTTCGGAAACGGAACC ((((.((....)).))))
Tm [1]: 52.6 °C
folding enthalpy [2]: -45 kcal/mol

GGTTTGCGAAAGCACACC (((.(((....))).)))
Tm [1]: 51.7 °C
folding enthalpy [2]: -28.2 kcal/mol

GGTTTGGGAAACCAAACC (((((((....)))))))
Tm [1]: 64.6 °C
folding enthalpy [2]: -40.3 kcal/mol

GGTTTGGGAAACCAGACC (((.(((....))).)))
Tm [1]: 47.8 °C
folding enthalpy [2]: -33.1 kcal/mol

GGTTTGGGAAACTAGACC (((.(.(....).).)))
Tm [1]: 30.7 °C
folding enthalpy [2]: -18.1 kcal/mol

GTAAAAGAAATTTTAC ((((((....))))))
Tm [1]: 30.8 °C
folding enthalpy [2]: -13 kcal/mol

GTAAAAGCGAAAGCTTAC (((..(((....))))))
Tm [1]: 35.9 °C
folding enthalpy [2]: -11.6 kcal/mol

GTAAACCGAAAGGTTAC (((.(((....))))))
Tm [1]: 43.2 °C
folding enthalpy [2]: -15.7 kcal/mol

GTAAACGAAAGTTACTAC ((((((....)))..)))
Tm [1]: 34.8 °C
folding enthalpy [2]: -17.6 kcal/mol

GTAAACGAAAGTTTTAC ((((((....))).)))
Tm [1]: 36.5 °C
folding enthalpy [2]: -18.5 kcal/mol

GTAAACTCGAAAGAGTAC (((..(((....))))))
Tm [1]: 31 °C
folding enthalpy [2]: -11.9 kcal/mol

GTAAAGCCGAAAGGCTAC (((..(((....))))))
Tm [1]: 35.5 °C
folding enthalpy [2]: -8.48 kcal/mol

GTAAAGCGAAAGCTATAC (((.(((....))).)))
Tm [1]: 41.3 °C
folding enthalpy [2]: -15.6 kcal/mol

GTAAATACGAAAGTATAC (((..(((....))))))
Tm [1]: 25 °C
folding enthalpy [2]: -9.48 kcal/mol

GTAAATCCGAAAGGATAC (((..(((....))))))
Tm [1]: 33.8 °C
folding enthalpy [2]: -11 kcal/mol

GTAACACGAAAGTGATAC (((.(((....))).)))
Tm [1]: 46.8 °C
folding enthalpy [2]: -25.5 kcal/mol

GTAACCCCGAAAGGGTAC (((..(((....))))))
Tm [1]: 35 °C
folding enthalpy [2]: -13.6 kcal/mol

GTAACCCGAAAGGGCTAC (((.(((....))).)))
Tm [1]: 45.6 °C
folding enthalpy [2]: -20 kcal/mol

GTAACCCGAAAGGGTAC (((.(((....))))))
Tm [1]: 50.1 °C
folding enthalpy [2]: -12.5 kcal/mol

GTAACCGAAAGGTCTTAC ((((((....)))..)))
Tm [1]: 30.6 °C
folding enthalpy [2]: -11.6 kcal/mol

GTAACCGAAAGGTTAC ((((((....))))))
Tm [1]: 67.1 °C
folding enthalpy [2]: -29 kcal/mol

GTAACCGCGAAAGCGTAC (((..(((....))))))
Tm [1]: 28.4 °C
folding enthalpy [2]: -8.01 kcal/mol

GTAACCGGAAACAGTTAC (((((.(....).)))))
Tm [1]: 32.9 °C
folding enthalpy [2]: -21.2 kcal/mol

GTAACCGGAAACGGCTAC (((.(((....))).)))
Tm [1]: 42.9 °C
folding enthalpy [2]: -25.9 kcal/mol

GTAACCGGAAACGGTCAC ((.((((....)))).))
Tm [1]: 39.7 °C
folding enthalpy [2]: -17.2 kcal/mol

GTAACCGGAAACGGTTAC (((((((....)))))))
Tm [1]: 65.8 °C
folding enthalpy [2]: -38.8 kcal/mol

GTAACGCGAAAGCGGTAC (((.(((....))).)))
Tm [1]: 65.3 °C
folding enthalpy [2]: -27.1 kcal/mol

GTAACGGGAAACCGTCAC ((.((((....)))).))
Tm [1]: 35.7 °C
folding enthalpy [2]: -16.4 kcal/mol

GTAACGGGAAACCGTTAC (((((((....)))))))
Tm [1]: 60.5 °C
folding enthalpy [2]: -49.6 kcal/mol

GTAACTCGAAAGAGTAC (((.(((....))))))
Tm [1]: 42.4 °C
folding enthalpy [2]: -15 kcal/mol

GTAACTGAAAAGTTAC ((((((....))))))
Tm [1]: 50.9 °C
folding enthalpy [2]: -31.4 kcal/mol

GTAAGACGAAAGTCGTAC (((.(((....))).)))
Tm [1]: 50.4 °C
folding enthalpy [2]: -17.8 kcal/mol

GTAAGACGAAAGTCTAC (((.(((....))))))
Tm [1]: 41.7 °C
folding enthalpy [2]: -14.6 kcal/mol

GTAAGAGGAAACTCTTGC (.(((((....))))).)
Tm [1]: 38.7 °C
folding enthalpy [2]: -25 kcal/mol

GTAAGCGAAAGCTTGTAC ((((((....)))..)))
Tm [1]: 32.3 °C
folding enthalpy [2]: -11.7 kcal/mol

GTAAGCGGAAACACTTAC (((((.(....).)))))
Tm [1]: 35.6 °C
folding enthalpy [2]: -29.8 kcal/mol

GTAAGCGGAAACGTTTGC (.((.((....)).)).)
Tm [1]: 31.9 °C
folding enthalpy [2]: -14.9 kcal/mol

GTAAGGCCGAAAGGCTAC (((..(((....))))))
Tm [1]: 33.8 °C
folding enthalpy [2]: -9.55 kcal/mol

GTAAGGCGAAAGCCGTAC (((.(((....))).)))
Tm [1]: 53 °C
folding enthalpy [2]: -14.2 kcal/mol

GTAAGGGAAACCTTAC ((((((....))))))
Tm [1]: 48 °C
folding enthalpy [2]: -26.2 kcal/mol

GTAAGGGGAAACCCCTAC (((.(((....))).)))
Tm [1]: 39 °C
folding enthalpy [2]: -16.9 kcal/mol

GTAAGGGGAAACCCTTGC (.(((((....))))).)
Tm [1]: 46.2 °C
folding enthalpy [2]: -23.3 kcal/mol

GTAAGTCCGAAAGGATAC (((..(((....))))))
Tm [1]: 25.9 °C
folding enthalpy [2]: -10.1 kcal/mol

GTAAGTCGAAAGACCTAC (((.(((....))).)))
Tm [1]: 35.7 °C
folding enthalpy [2]: -17 kcal/mol

GTAAGTGGAAACACTTAC (((((((....)))))))
Tm [1]: 55.4 °C
folding enthalpy [2]: -45.2 kcal/mol

GTAATAACGAAAGTTTAC (((..(((....))))))
Tm [1]: 26.8 °C
folding enthalpy [2]: -10.5 kcal/mol

GTAATACCGAAAGGTTAC (((..(((....))))))
Tm [1]: 31.5 °C
folding enthalpy [2]: -14.6 kcal/mol

GTAATCCGAAAGGAATAC (((.(((....))).)))
Tm [1]: 40.6 °C
folding enthalpy [2]: -26.2 kcal/mol

GTAATCGAAAGATTATAC ((((((....)))..)))
Tm [1]: 33.4 °C
folding enthalpy [2]: -15.6 kcal/mol

GTAATCGGAAACGACTAC (((.(((....))).)))
Tm [1]: 34.3 °C
folding enthalpy [2]: -19.5 kcal/mol

GTAATGCGAAAGCAATAC (((.(((....))).)))
Tm [1]: 44.6 °C
folding enthalpy [2]: -20 kcal/mol

GTAATGCGAAAGCACTAC (((.(((....))).)))
Tm [1]: 39.4 °C
folding enthalpy [2]: -19.9 kcal/mol

GTAATGGGAAACCATTGC (.(((((....))))).)
Tm [1]: 43.3 °C
folding enthalpy [2]: -26.4 kcal/mol

GTAATGGGAAACCGTTAC ((((.((....)).))))
Tm [1]: 44.1 °C
folding enthalpy [2]: -34.3 kcal/mol

GTAATGTCGAAAGACTAC (((..(((....))))))
Tm [1]: 28.8 °C
folding enthalpy [2]: -11.7 kcal/mol

GTAATTGGAAACAATTAC (((((((....)))))))
Tm [1]: 50.4 °C
folding enthalpy [2]: -45.9 kcal/mol

GTAATTGGAAACGATTAC (((((.(....).)))))
Tm [1]: 38.1 °C
folding enthalpy [2]: -32.4 kcal/mol

GTACAACGAAAGTTTAC (((.(((....))))))
Tm [1]: 27.8 °C
folding enthalpy [2]: -11.5 kcal/mol

GTACAAGCGAAAGCTTAC (((..(((....))))))
Tm [1]: 28.4 °C
folding enthalpy [2]: -11.2 kcal/mol

GTACAAGGAAACTCGTAC ((((.((....)).))))
Tm [1]: 29.1 °C
folding enthalpy [2]: -22 kcal/mol

GTACACGAAAGTGATTAC ((((((....)))..)))
Tm [1]: 27.4 °C
folding enthalpy [2]: -14.6 kcal/mol
